Paper PMC6785039 (Nature, 2019)
pIC50: −log10 of the molar value. Where “and” joins values, the source holds several entries; their conditions need not be identical. Identical values can stand only once.

Experiments:
SLC19A1 [1] = biological target: T1, SLC19A1 (Homo sapiens, UniProt P41440); assay: [32P] 2’3’-cGAMP uptake and competition uptake assay in THP-1 cells; format: cell-based; details: for 2’3’-cGAMP uptake, time course with inhibitor in culture medium: 500 μM, various cell lines (THP-1, U937, K562); for pIC50: IC50, competition of [32P] 2’3’-cGAMP uptake, THP-1 cells, varying concentrations of competing, unlabeled ligand, 1 nM [32P] 2’3’-cGAMP; for [32P] 2’3’-cGAMP uptake in presence of unlabeled nucleotide: 200 μM competing; for CDN uptake and/or stimulation: human cells; for CDN uptake: human cell lines and primary cells ex vivo
T1 sequence (P41440 1-591): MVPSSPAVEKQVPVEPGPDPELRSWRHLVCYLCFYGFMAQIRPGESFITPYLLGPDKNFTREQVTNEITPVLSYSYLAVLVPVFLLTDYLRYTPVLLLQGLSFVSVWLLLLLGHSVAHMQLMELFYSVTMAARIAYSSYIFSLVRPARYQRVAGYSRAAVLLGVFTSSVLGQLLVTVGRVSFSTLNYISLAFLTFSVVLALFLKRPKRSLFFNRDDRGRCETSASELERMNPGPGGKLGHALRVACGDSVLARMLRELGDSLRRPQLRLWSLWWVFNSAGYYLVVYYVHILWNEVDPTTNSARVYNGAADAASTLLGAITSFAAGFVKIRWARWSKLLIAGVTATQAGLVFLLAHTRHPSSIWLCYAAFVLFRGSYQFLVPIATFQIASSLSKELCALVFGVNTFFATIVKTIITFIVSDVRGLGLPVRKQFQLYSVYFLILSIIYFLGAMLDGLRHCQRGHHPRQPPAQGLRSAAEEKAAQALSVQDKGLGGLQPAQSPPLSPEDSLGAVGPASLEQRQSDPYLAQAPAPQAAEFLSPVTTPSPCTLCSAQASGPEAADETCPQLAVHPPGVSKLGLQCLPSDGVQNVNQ

SLC19A1 [2] = biological target: T1, SLC19A1; assay: [32P] 2’3’-cGAMP uptake assay in human PBMCs; format: cell-based
THP-1 cells = format: cell-based, human; details: hIFN-β 100 ng/ml, sulfasalazine at high concentrations
murine splenocytes = assay: [32P] 2’3’-cGAMP uptake assay in primary murine splenocytes; format: cell-based, mouse; details: 500 μM competing, unlabeled
SLC19A1 [3] = biological target: T1, SLC19A1; assay: [3H]-methotrexate uptake assay in THP-1 cells; format: cell-based; details: SLC19A1-depleted THP-1 cells, 1h
Summary of the method: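 Cells washed and resuspended at 4x10^6/ml in MHS buffer (20 mM HEPES, 235 mM sucrose, pH 7.4 with MgO). Exposed to 12.3 nM [3H]-methotrexate at 37°C and 5% CO2 for 1 h. Radioactivity was counted by liquid scintillation for 3 min per sample, and counts per minute were normalized to total protein.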

SLC19A1 [4] = biological target: T1, SLC19A1; assay: [32P] 2’3’-cGAMP uptake assay in K562 cells; format: cell-based; details: 5 μM, one hour
STING = STING pathway activation; format: cell-based, human; details: THP-1 pre-treated with 5 μM
Summary of the method: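 Stimulated 4 h with 100 µM 2'3'-cGAMP, with or without digitonin (5 µg/mL). Read-outs were IFNB1 mRNA by RT-qPCR and STING dimerization/phosphorylation by semi-native PAGE immunoblot. Means of n=2 technical replicates.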

[5] = 500 μM excess, unlabeled, three hours, six healthy donors

2’3’-cGAMP uptake, time course with inhibitor in culture medium (SLC19A1 [1]) | pIC50 (SLC19A1 [1]) | [32P] 2’3’-cGAMP uptake in PBMCs (SLC19A1 [2]; [5]) | CDN uptake and/or stimulation (SLC19A1 [1]) | Compound | effect on reporter responses to hIFN-β (THP-1 cells) | other results
Sustained inhibition | 8.39 | strongly inhibited | – | CN1c2c(nc(N)[nH]c2=O)NCC1CNc1ccc(C(=O)N[C@@H](CCC(=O)O)C(=O)O)cc1 (stereo partly shown) [5-me-THF, 5-methyl-tetrahydrofolic acid] | did not inhibit | completeness of inhibition of [32P] 2’3’-cGAMP uptake (SLC19A1 [1]; THP-1, compared to the other (anti-) folates): did not observe complete inhibition; trans-stimulation of 2’3’-cGAMP influx by preloading the cells (SLC19A1 [1]; THP-1, preloaded 30 min, washed, [32P] 2’3’-cGAMP for one hour): augmented
– | – | – | – | Nc1ncnc2c1ncn2[C@@H]1O[C@H](COP(=O)(O)O)[C@@H](O)[C@H]1O [AMP] | – | [32P] 2’3’-cGAMP uptake in presence of unlabeled nucleotide (SLC19A1 [1]; THP-1, one hour): slightly inhibited
– | – | – | – | Nc1nc2c(ncn2[C@@H]2O[C@H](COP(=O)(O)O)[C@@H](O)[C@H]2O)c(=O)[nH]1 [GMP] | – | [32P] 2’3’-cGAMP uptake in presence of unlabeled nucleotide (SLC19A1 [1]; THP-1, one hour): slightly inhibited
Sustained inhibition | 5.32 | – | almost completely blocked | Nc1nc(=O)c2nc(CNc3ccc(C(=O)N[C@@H](CCC(=O)O)C(=O)O)cc3)cnc2[nH]1 [folic acid] | – | –
Sustained inhibition | – | strongly inhibited | almost completely blocked | CN(Cc1cnc2nc(N)nc(N)c2n1)c1ccc(C(=O)N[C@@H](CCC(=O)O)C(=O)O)cc1 [methotrexate] | did not inhibit | CDN uptake (SLC19A1 [1]): inhibited; 2’3’-cGAMP uptake by murine splenocytes (murine splenocytes): did not inhibit; uptake of methotrexate in SLC19A1-depleted cells (SLC19A1 [3]): nearly abolished
Sustained inhibition | 5.68 and 5.69 | strongly inhibited | almost completely blocked | O=C(O)c1cc(/N=N/c2ccc(S(=O)(=O)Nc3ccccn3)cc2)ccc1O [sulfasalazine] | blocked | CDN uptake (SLC19A1 [1]): inhibited
– | – | – | – | N-hydroxysuccinimide (NHS)-methotrexate [NHS-methotrexate] | – | 2’3’-cGAMP influx in treated cells (SLC19A1 [1]; THP-1, 5 μM, one hour): much reduced; 2’3’-cGAMP influx in treated cells (SLC19A1 [4]): much reduced; [32P] 2’3’-cGAMP uptake in PBMCs (SLC19A1 [2]; 5 μM pre-treatment, one hour, four healthy donors): strongly inhibited; STING activation by 2’3’-cGAMP (STING): blocks STING activation
